Reference: ChEMBL document CHEMBL5113496, “A systematic exploration of boceprevir-based main protease inhibitors as SARS-CoV-2 antivirals” (Eur J Med Chem, 2022)

Legend:
[1] = test system: SARS-CoV-2; assay: Antiviral activity against SARS-CoV2 USA-WA1/2020 infected in African green monkey Vero E6 cells assessed as reduction in viral plaques incubated for 3 days by plaque reduction neutralization test; type: functional, organism-based; conditions: Severe acute respiratory syndrome coronavirus 2, USA-WA1/2020, Vero C1008, 72 h
[2] = test system: SARS-CoV-2; assay: Antiviral activity against SARS-CoV2 Beta infected in African green monkey Vero E6 cells assessed as reduction in viral plaques incubated for 3 days by plaque reduction neutralization test; type: functional, organism-based; conditions: Severe acute respiratory syndrome coronavirus 2, Beta, Vero C1008, 72 h
[3] = test system: SARS-CoV-2; assay: Antiviral activity against SARS-CoV2 Delta infected in African green monkey Vero E6 cells assessed as reduction in viral plaques incubated for 3 days by plaque reduction neutralization test; type: functional, organism-based; conditions: Severe acute respiratory syndrome coronavirus 2, Delta, Vero C1008, 72 h
[4] = Cytotoxicity against HEK293T/17 cells assessed as inhibition of cell growth incubated for 48 hrs by MTT assay; type: toxicity, cell-based; conditions: human, hek293t/17, 48 h
Summary of the method: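 293T cells seeded and held 24 h at 37 °C, 5% CO2, then exposed in triplicate for 48 h to a range of compound concentrations. Compounds were taken from DMSO stocks and diluted in culture medium. Viability was read by MTT. CC50 was taken from normalised % viability plotted against log10 concentration.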

| Structure (SMILES) | EC50 [1] [nM] | EC50 [2] [nM] | EC50 [3] [nM] | CC50 [4] [nM] |
| --- | --- | --- | --- | --- |
| CC(C)(C)[C@H](NC(=O)OCc1ccccc1)C(=O)N1C[C@H]2[C@@H]([C@H]1C(=O)N[C@H](C=O)C[C@@H]1CCNC1=O)C2(C)C | 2940 | 860 | 1040 | 144000 |
| CC(C)(C)OC(=O)N[C@H](C(=O)N1C[C@H]2[C@@H]([C@H]1C(=O)N[C@H](C=O)C[C@@H]1CCNC1=O)C2(C)C)C(C)(C)C | 610 | – | 1000 | 34200 |
| C[C@@H](OC(C)(C)C)[C@H](NC(=O)OCc1ccccc1)C(=O)N1C[C@H]2[C@@H]([C@H]1C(=O)N[C@H](C=O)C[C@@H]1CCNC1=O)C2(C)C | 1080 | 2280 | 750 | 163000 |
